This passage reports inhibition, K and Activity results from ChEMBL document CHEMBL4052634, “Covalent inhibitors of LgtC: A blueprint for the discovery of non-substrate-like inhibitors for bacterial glycosyltransferases” (Bioorg Med Chem, 2017).

The test system of assay [1] is Neisseria meningitidis. Description: Inhibition of Neisseria meningitidis alpha-1,4-galactosyltransferase assessed as consumption of donor UDP-Gal by measuring turnover rate at 0.1 to 50 uM using lactose as substrate preincubated for 10 mins followed by lactose and UDP-Gal addition measured after 20 mins by malachite green dye-based assay relative to total UDP-Gal used. The gist of the method: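 Enzyme (DTT-activated) with MnCl2 5 mM, CIP 10 U/mL, lysozyme 1 mg/mL, 0.01% Triton, 13 mM HEPES pH 7.0 and inhibitor in DMSO (10% final) pre-incubated 10 min at 30 °C before UDP-Gal (28 µM) plus lactose (2 mM) added; 20 min at 30 °C; UDP read by malachite green at 620 nm versus UDP standard curve, background-corrected; triplicate.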

Assay [2] has as its system Neisseria meningitidis. Nature of the assay: Inhibition of Neisseria meningitidis alpha-1,4-galactosyltransferase assessed as consumption of donor UDP-Gal by measuring turnover rate at 0.1 to 50 uM using lactose as substrate in presence of UDP-Gal measured after 20 min by malachite green dye-based assay relative to total UDP-Gal used. The gist of the method:
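No pre-incubation: DTT-activated LgtC with MnCl2 5 mM, CIP 10 U/mL, egg-white lysozyme 1 mg/mL, 0.01% Triton, 13 mM HEPES pH 7.0, lactose 2 mM, inhibitor in DMSO (10% final); started with UDP-Gal 28 µM, 20 min at 30 °C, 20-50% donor turnover. Malachite green read at 620 nm against a UDP calibration curve, background without acceptor subtracted, % of assay window; triplicate minimum; IC50 from sigmoidal fit.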

In assay [3] the test system is Neisseria meningitidis. Nature of the assay: Inhibition of Neisseria meningitidis alpha-1,4-galactosyltransferase assessed as rate constant for enzyme activity at 2 uM using lactose as substrate preincubated with substrate measured after 20 mins in presence of UDP-Gal. The gist of the method:
(§1)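 Activity measured at a series of inhibitor concentrations (0.5-200 µM range overall) after pre-incubation with LgtC for 0, 5, 10, 20 and 30 min, using the pre-incubation protocols (lactose 2 mM, UDP-Gal 28 µM, 20 min at 30 °C, malachite green); % of DMSO control plotted semi-logarithmically versus pre-incubation time to give kobs; kobs versus concentration gave Ki and kinact; triplicate.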

Assay [4] deals with Neisseria meningitidis. Nature of the assay: Binding affinity to Neisseria meningitidis alpha-1,4-galactosyltransferase assessed as covalent adduct formation at 50 uM by mass spectrometric analysis. As to conditions: TDE = time-dependent effect. The gist of the method:
(§2)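 LgtC stock without DTT activation, diluted in 13 mM HEPES pH 7.0, incubated with inhibitor (100 or 50 µM, added in DMSO; 10% final DMSO) for 20 min at 30 °C; samples injected directly for electrospray MS to detect protein-inhibitor adducts.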

Assay [5] has as its system Neisseria meningitidis. Description: Inhibition of Neisseria meningitidis alpha-1,4-galactosyltransferase assessed as consumption of donor UDP-Gal by measuring turnover rate at 0.1 to 50 uM using lactose as substrate preincubated for 60 mins followed by lactose and UDP-Gal addition measured after 20 mins by malachite green dye-based assay relative to total UDP-Gal used.

Assay [6] concerns Neisseria meningitidis. Description: Inhibition of Neisseria meningitidis alpha-1,4-galactosyltransferase assessed as rate constant for enzyme activity at 1.5 uM using lactose as substrate preincubated with substrate measured after 20 mins in presence of UDP-Gal. The gist of the method: as §1
The subject of assay [7] is Neisseria meningitidis. Nature of the assay: Binding affinity to Neisseria meningitidis alpha-1,4-galactosyltransferase assessed as covalent-enzyme adduct formation at 100 uM after 20 mins by mass spectroscopy. The settings on record: 50 uM, in the assay text read “at 50 uM” for “at 100 uM”. The gist of the method:
as §2

Assay [8] deals with Neisseria meningitidis. Nature of the assay: Inhibition of Neisseria meningitidis alpha-1,4-galactosyltransferase assessed as consumption of donor UDP-Gal by measuring turnover rate at 0.1 to 50 uM using lactose as substrate preincubated for 180 mins followed by lactose and UDP-Gal addition measured after 20 mins by malachite green dye-based assay relative to total UDP-Gal used.

Assay [9] has as its system Neisseria meningitidis. Nature of the assay: Inhibition of Neisseria meningitidis alpha-1,4-galactosyltransferase assessed as consumption of donor UDP-Gal by measuring turnover rate at 0.1 to 50 uM using lactose as substrate preincubated for 30 mins followed by lactose and UDP-Gal addition measured after 20 mins by malachite green dye-based assay relative to total UDP-Gal used.

Assay [10] has as its system Neisseria meningitidis. Description: Inhibition of Neisseria meningitidis alpha-1,4-galactosyltransferase assessed as consumption of donor UDP-Gal by measuring turnover rate at 0.1 to 50 uM using lactose as substrate preincubated for 5 mins followed by lactose and UDP-Gal addition measured after 20 mins by malachite green dye-based assay relative to total UDP-Gal used.

The test system of assay [11] is Neisseria meningitidis. Description: Inhibition of Neisseria meningitidis alpha-1,4-galactosyltransferase assessed as rate constant for enzyme activity at 200 uM using lactose as substrate preincubated with substrate measured after 20 mins in presence of UDP-Gal. The gist of the method: as §1
In assay [12] the test system is Neisseria meningitidis. Nature of the assay: Binding affinity to Neisseria meningitidis alpha-1,4-galactosyltransferase assessed as covalent-enzyme adduct formation at 50 uM after 20 mins by mass spectroscopy. As to conditions: 100 uM, in the assay text read “at 100 uM” for “at 50 uM”. The gist of the method:
as §2

For assay [13], the system named is Neisseria meningitidis. Nature of the assay: Inhibition of Neisseria meningitidis alpha-1,4-galactosyltransferase assessed as consumption of donor UDP-Gal by measuring turnover rate at 0.1 to 100 uM using lactose as substrate preincubated for 180 mins followed by lactose and UDP-Gal addition measured after 20 mins by malachite green dye-based assay relative to total UDP-Gal used.

In assay [14] the test system is Neisseria meningitidis. Nature of the assay: Inhibition of Neisseria meningitidis alpha-1,4-galactosyltransferase assessed as consumption of donor UDP-Gal by measuring turnover rate at 0.1 to 100 uM using lactose as substrate preincubated for 20 mins followed by lactose and UDP-Gal addition measured after 20 mins by malachite green dye-based assay relative to total UDP-Gal used.

For assay [15], the system named is Neisseria meningitidis. Description: Inhibition of Neisseria meningitidis alpha-1,4-galactosyltransferase assessed as consumption of donor UDP-Gal by measuring turnover rate at 0.1 to 100 uM using lactose as substrate preincubated for 30 mins followed by lactose and UDP-Gal addition measured after 20 mins by malachite green dye-based assay relative to total UDP-Gal used.

Assay [16] concerns Neisseria meningitidis. Description: Inhibition of Neisseria meningitidis alpha-1,4-galactosyltransferase assessed as rate constant for enzyme activity at 100 uM using lactose as substrate preincubated with substrate measured after 20 mins in presence of UDP-Gal. The gist of the method: as §1
Assay [17] deals with Intestinal-type alkaline phosphatase (Bos taurus) (UniProt P19111). Description: Inhibition of calf intestinal alkaline […] at 0.1 to 100 uM using UDP as substrate after 20 mins by malachite green dye-based assay.
Chain of Intestinal-type alkaline phosphatase (Bos taurus) (P19111 20-506 limits assumed): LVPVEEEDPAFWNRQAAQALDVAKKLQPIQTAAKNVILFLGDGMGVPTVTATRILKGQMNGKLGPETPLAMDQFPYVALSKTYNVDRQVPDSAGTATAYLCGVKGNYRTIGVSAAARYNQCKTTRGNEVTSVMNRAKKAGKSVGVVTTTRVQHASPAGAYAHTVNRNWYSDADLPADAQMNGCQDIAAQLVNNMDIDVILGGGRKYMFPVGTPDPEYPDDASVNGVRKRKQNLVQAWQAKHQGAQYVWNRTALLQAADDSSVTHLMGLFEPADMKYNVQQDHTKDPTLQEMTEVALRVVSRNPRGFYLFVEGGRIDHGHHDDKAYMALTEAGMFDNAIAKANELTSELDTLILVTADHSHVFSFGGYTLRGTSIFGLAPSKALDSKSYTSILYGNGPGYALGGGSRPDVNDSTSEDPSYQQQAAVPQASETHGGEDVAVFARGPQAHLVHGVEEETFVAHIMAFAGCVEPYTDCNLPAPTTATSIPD
Assay [18] relates to Neisseria meningitidis. Nature of the assay: Inhibition of Neisseria meningitidis alpha-1,4-galactosyltransferase assessed as rate constant for enzyme activity at 6 uM using lactose as substrate preincubated with substrate measured after 20 mins in presence of UDP-Gal. In short, it runs like this:
as §1

In assay [19] the test system is Neisseria meningitidis. Nature of the assay: Inhibition of Neisseria meningitidis alpha-1,4-galactosyltransferase assessed as consumption of donor UDP-Gal by measuring turnover rate at 0.1 to 100 uM using lactose as substrate preincubated for 60 mins followed by lactose and UDP-Gal addition measured after 20 mins by malachite green dye-based assay relative to total UDP-Gal used.

In assay [20] the test system is Neisseria meningitidis. Nature of the assay: Inhibition of Neisseria meningitidis alpha-1,4-galactosyltransferase assessed as rate constant for enzyme activity at 15 uM using lactose as substrate preincubated with substrate measured after 20 mins in presence of UDP-Gal. In short, it runs like this:
as §1

Calls of active or inactive are those of the source. The calls are words filed in the database; no cut-off is given here.

Regarding `COc1ccc(/C=C2\C(=O)N(c3ccccc3)N=C2C(F)(F)F)cc1Br`, the inhibition (as a rule, the percentage by which the read-out fell short of the control) in the assay on Neisseria meningitidis [1] was 46%; in the assay on Neisseria meningitidis [2] it was 30%; in the assay with Neisseria meningitidis [5] it was 39%; in the assay with Neisseria meningitidis [8] it was 26%; with Neisseria meningitidis [9], 32%; in the assay with Neisseria meningitidis [10], 32%. Moreover, the K with Neisseria meningitidis [3] came out at 0.012 min⁻¹; in the assay on Neisseria meningitidis [6], 0.017 min⁻¹. Further, the Activity result in the assay on Neisseria meningitidis [4] is “Tde”. The outcome in the assay with Neisseria meningitidis [7] was Active.
Take `O=C1/C(=C\c2cccc(OCc3ccccc3)c2)C(C(F)(F)F)=NN1c1ccccc1`: the K came to 0.079 min⁻¹ with Neisseria meningitidis [11], 0.072 min⁻¹ with Neisseria meningitidis [16], 0.01 min⁻¹ in the assay with Neisseria meningitidis [18] and 0.021 min⁻¹ in the assay on Neisseria meningitidis [20]. Also, the outcome in the assay on Neisseria meningitidis [12] was Active. The inhibition with Neisseria meningitidis [13] came to 19%; with Neisseria meningitidis [14], 27%; with Neisseria meningitidis [15], 24%; in the assay on Neisseria meningitidis [19] it was 29%. In assay [17], the inhibition result was “inactive”.
